Measurements taken from ChEMBL document CHEMBL1764953, “Discovery of orally active carboxylic acid derivatives of 2-phenyl-5-trifluoromethyloxazole-4-carboxamide as potent diacylglycerol acyltransferase-1 inhibitors for the potential treatment of obesity and diabetes” (J Med Chem, 2011).
One block for each compound: values may come before it.

Assays:
hERG [1] = molecular target: T1, hERG (Homo sapiens, UniProt Q12809); experiment: Inhibition of human ERG-mediated current expressed in CHO cells at 30 uM by patch clamp method; assay type: cell-based; details: CHO cells expressing human ERG
T1 sequence (Q12809 whole entry): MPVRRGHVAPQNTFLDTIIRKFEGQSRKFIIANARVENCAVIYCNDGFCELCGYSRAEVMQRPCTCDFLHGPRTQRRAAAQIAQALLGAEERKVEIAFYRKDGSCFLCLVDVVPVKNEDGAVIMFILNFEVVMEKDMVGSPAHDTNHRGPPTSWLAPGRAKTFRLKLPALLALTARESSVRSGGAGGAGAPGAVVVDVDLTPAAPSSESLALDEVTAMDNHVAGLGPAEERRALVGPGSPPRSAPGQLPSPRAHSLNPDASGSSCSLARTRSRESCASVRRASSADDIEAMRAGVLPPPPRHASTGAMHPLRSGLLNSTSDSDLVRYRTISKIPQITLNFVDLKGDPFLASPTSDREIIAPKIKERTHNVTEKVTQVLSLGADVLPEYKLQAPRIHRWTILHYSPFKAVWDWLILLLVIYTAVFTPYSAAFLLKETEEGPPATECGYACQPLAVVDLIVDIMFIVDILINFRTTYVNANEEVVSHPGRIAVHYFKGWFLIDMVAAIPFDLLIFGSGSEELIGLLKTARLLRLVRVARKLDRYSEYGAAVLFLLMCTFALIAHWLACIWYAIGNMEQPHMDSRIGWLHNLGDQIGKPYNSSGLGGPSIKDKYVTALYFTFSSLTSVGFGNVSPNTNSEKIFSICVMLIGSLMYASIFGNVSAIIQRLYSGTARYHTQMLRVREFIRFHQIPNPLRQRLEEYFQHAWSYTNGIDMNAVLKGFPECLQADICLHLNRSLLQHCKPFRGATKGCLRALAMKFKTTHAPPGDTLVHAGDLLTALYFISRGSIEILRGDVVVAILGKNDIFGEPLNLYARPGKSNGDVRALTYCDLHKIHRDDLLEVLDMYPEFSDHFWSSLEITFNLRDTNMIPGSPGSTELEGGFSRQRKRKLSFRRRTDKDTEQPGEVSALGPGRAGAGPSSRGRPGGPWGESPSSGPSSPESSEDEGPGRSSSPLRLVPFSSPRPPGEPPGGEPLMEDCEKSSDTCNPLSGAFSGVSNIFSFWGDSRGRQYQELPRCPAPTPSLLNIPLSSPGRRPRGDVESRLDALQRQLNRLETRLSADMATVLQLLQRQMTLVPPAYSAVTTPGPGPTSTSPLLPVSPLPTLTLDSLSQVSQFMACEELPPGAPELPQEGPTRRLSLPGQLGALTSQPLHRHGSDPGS
Procedure, shortened: (§1)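 hERG-transfected CHO cells on automated whole-cell patch clamp at a holding potential of −80 mV; 1 s depolarizing pulse at 0.1 Hz; tail current measured at −40 mV. Sequence: 0.3% DMSO vehicle, three ascending log-interval concentrations up to 30 μM or the solubility limit, then 1 μM E-4031. At least 3 cells per compound; data normalized to vehicle and fitted with the Hill equation.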

[2] = Cmax in diet-induced obese mouse plasma at 25 mg/kg administered as suspension; assay type: ADME, organism-based; design: dose 25 mg/kg
[3] = Tmax in diet-induced obese mouse at 25 mg/kg administered as suspension; assay type: ADME, organism-based; design: dose 25 mg/kg; details: in vivo
hERG [4] = molecular target: T1, hERG; experiment: Inhibition of human ERG-mediated current expressed in CHO cells at 3 uM by patch clamp method; assay type: cell-based; details: CHO cells expressing human ERG; procedure, shortened: as §1
hERG [5] = molecular target: T1, hERG; experiment: Inhibition of human ERG-mediated current expressed in CHO cells at 1 uM by patch clamp method; assay type: cell-based; details: CHO cells expressing human ERG; procedure, shortened: as §1
hERG [6] = molecular target: T1, hERG; experiment: Inhibition of human ERG-mediated current expressed in CHO cells by patch clamp method; assay type: cell-based; details: CHO cells expressing human ERG; procedure, shortened: as §1
[7] = molecular target: T2, Diacylglycerol O-acyltransferase 1 (Homo sapiens, UniProt O75907); experiment: Inhibition of human DGAT1 expressed in CHO-K1 cells after 1 hr using 14C palmitic acid
T2 sequence (O75907 whole entry): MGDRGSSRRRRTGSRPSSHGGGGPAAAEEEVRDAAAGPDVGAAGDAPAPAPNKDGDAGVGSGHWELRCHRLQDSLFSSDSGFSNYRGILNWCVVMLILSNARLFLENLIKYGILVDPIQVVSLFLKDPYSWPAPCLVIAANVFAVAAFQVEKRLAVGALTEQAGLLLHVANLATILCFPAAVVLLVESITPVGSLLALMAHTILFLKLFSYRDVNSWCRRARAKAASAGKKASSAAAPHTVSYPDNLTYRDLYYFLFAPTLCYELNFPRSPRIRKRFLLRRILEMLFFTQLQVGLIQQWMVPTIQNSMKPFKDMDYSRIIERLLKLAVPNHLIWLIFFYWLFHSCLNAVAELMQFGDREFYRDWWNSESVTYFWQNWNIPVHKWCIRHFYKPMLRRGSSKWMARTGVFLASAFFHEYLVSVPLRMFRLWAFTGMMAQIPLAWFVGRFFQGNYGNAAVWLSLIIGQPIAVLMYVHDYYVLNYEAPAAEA

[8] = Solubility of the compound at mp 217 degC; assay type: physicochemical
[9] = molecular target: T2, Diacylglycerol O-acyltransferase 1; experiment: Inhibition of human DGAT1 expressed in baculovirus infected insect cells after 1 hr using palmitoyl-1-14C-coenzyme A by phospholipid flashplate assay
[10] = Oral bioavailability in rat at 5 mg/kg; assay type: ADME, organism-based; details: in vivo
[11] = Clearance in rat at 5 mg/kg, iv; assay type: ADME, organism-based; design: dose 5 mg/kg, route intravenous; details: in vivo
Rattus norvegicus = experiment: Antiobesity activity in diet-induced obese rat assessed as reduction in body weight gain at 25 mg/kg, po qd; assay type: functional; design: scale not given: the % may be the effect or the level left
hERG [12] = molecular target: T1, hERG; experiment: Inhibition of human ERG
Cavia porcellus = species: Cavia porcellus; experiment: Cardiotoxicity in guinea pig Langendorff heart model assessed as QT QT prolongation; assay type: toxicity

SMILES: COCCN(C)c1ccc(NC(=O)c2nc(C)oc2C(F)(F)F)cn1
- inhibition at 30 µM (hERG [1]): 37%

- Cmax [2]: 76 ng/mL
- Tmax [3]: 1 h
SMILES: O=C(Nc1ccc(C2CCN(C(=O)C3CC3)CC2)cc1)c1nc(-c2ccccc2)oc1C(F)(F)F
- inhibition at 3 µM (hERG [4]): 13%

SMILES: O=C(Nc1ccc(N2CCN(C(=O)[C@H]3CC[C@H](C(=O)O)CC3)CC2)cc1)c1nc(-c2ccccc2)oc1C(F)(F)F
- inhibition at 1 µM (hERG [5]): 5%

SMILES: O=C(O)COC1CN(c2ccc(NC(=O)c3nc(-c4ccccc4)oc3C(F)(F)F)cn2)C1
- inhibition at 30 µM (hERG [1]): 12%

SMILES: COC(=O)N1CCC(c2ccc(NC(=O)c3nc(-c4ccccc4)oc3C(F)(F)F)cn2)CC1
- inhibition at 1 µM (hERG [5]): 16%

SMILES: COCCN(C)c1ncc(NC(=O)c2nc(-c3ccccc3)oc2C(F)(F)F)cn1
- IC20 (hERG [6]): 1500 nM

SMILES: O=C(Nc1ccc(N2CCN(C(=O)C3CC3)CC2)nc1)c1nc(-c2ccccc2)oc1C(F)(F)F
- IC20 (hERG [6]): 180 nM

SMILES: COC(=O)N1CCN(c2ncc(NC(=O)c3nc(-c4ccccc4)oc3C(F)(F)F)cn2)CC1
- inhibition at 1 µM (hERG [5]): 28%

SMILES: COCCN(C)c1ccc(N(C)C(=O)c2nc(-c3ccccc3)oc2C(F)(F)F)cn1
- inhibition at 30 µM (hERG [1]): 34%

SMILES: O=C(Nc1cnc(N2CC[C@H](O)C2)nc1)c1nc(-c2ccccc2)oc1C(F)(F)F
- IC20 (hERG [6]): 10000 nM

- EC50 [7]: 25000 nM
- solubility [8]: < 1 µg/mL
- IC50 [9]: 16 nM
SMILES: O=C(Nc1ccc(N2CC(F)(F)C2)nc1)c1nc(-c2ccccc2)oc1C(F)(F)F
- inhibition at 1 µM (hERG [5]): 17%

SMILES: O=C(Nc1ccc(C2CCN(C(=O)C3CC3)CC2)nc1)c1nc(-c2ccccc2)oc1C(F)(F)F
- IC20 (hERG [6]): 1730 nM

SMILES: COC(=O)N1CCN(c2ccc(NC(=O)c3nc(-c4ccccc4)oc3C(F)(F)F)cc2)CC1
- inhibition at 3 µM (hERG [4]): 16%

SMILES: COC(=O)N1CCN(c2ccc(NC(=O)c3nc(-c4ccccc4)oc3C(F)(F)F)cn2)CC1
- IC20 (hERG [6]): 1940 nM

SMILES: CCOC(=O)N1CCN(c2ccc(NC(=O)c3nc(-c4ccccc4)oc3C(F)(F)F)cn2)CC1
- IC20 (hERG [6]): 800 nM

- Cmax [2]: < 10 ng/mL
SMILES: COC(=O)N1CCC(c2ccc(NC(=O)c3nc(-c4ccccc4)oc3C(F)(F)F)cc2)CC1

SMILES: O=C(Nc1ccc(N2CCN(C(=O)C3CC3)CC2)cc1)c1nc(-c2ccccc2)oc1C(F)(F)F
- inhibition at 3 µM (hERG [4]): 35%

- bioavailability [10]: 77%
- clearance [11]: 13.5 mL/min/kg
SMILES: COCCN(C)c1ccc(NC(=O)c2nc(-c3ccccc3)oc2C(F)(F)F)cn1
- IC20 (hERG [6]): 200 nM
- Activity (Rattus norvegicus): 4.3%
- IC20 (hERG [12]): 200 nM
- Activity (Cavia porcellus): Toxic

SMILES: CCOC1CN(c2ccc(NC(=O)c3nc(-c4ccccc4)oc3C(F)(F)F)cn2)C1
- IC20 (hERG [6]): 370 nM

SMILES: O=C(Nc1ccc(N2CCN(C(=O)[C@H]3CC[C@@H](C(=O)O)CC3)CC2)cc1)c1nc(-c2ccccc2)oc1C(F)(F)F
- IC20 (hERG [6]): > 10000 nM

SMILES: COCCN(C)c1ccc(NC(=O)c2nc(-c3ccccc3)oc2C(F)(F)F)cc1
- inhibition at 1 µM (hERG [5]): 18%

- EC50 [7]: 220 nM
- IC50 [9]: 82 nM
SMILES: O=C(Nc1ccc(C2CCN(C(=O)[C@H]3CC[C@@H](C(=O)O)CC3)CC2)cc1)c1nc(-c2ccccc2)oc1C(F)(F)F
- inhibition at 3 µM (hERG [4]): 21%
